Tests used:
[1] = target: Histone deacetylase 1/3/5/8 (Homo sapiens, UniProt Q13547+O15379+Q9UQL6+Q9BY41); experiment: Inhibition of HDAC1/HDAC3/HDAC5/HDAC8 in human HeLa nuclear extract using Boc-Lys(acetyl)-AMC as substrate incubated for 5 mins prior to substrate measured after 30 mins by spectrophotometric analysis; type: protein assay
Aminopeptidase N [2] = target: T1, Aminopeptidase N (Sus scrofa, UniProt P15145); experiment: Inhibition of pig microsomal aminopeptidase N using L-leu-p-nitroanilide as substrate incubated for 5 mins prior to substrate addition measured after 30 mins by spectrophotometric analysis
T1 sequence (P15145 whole entry): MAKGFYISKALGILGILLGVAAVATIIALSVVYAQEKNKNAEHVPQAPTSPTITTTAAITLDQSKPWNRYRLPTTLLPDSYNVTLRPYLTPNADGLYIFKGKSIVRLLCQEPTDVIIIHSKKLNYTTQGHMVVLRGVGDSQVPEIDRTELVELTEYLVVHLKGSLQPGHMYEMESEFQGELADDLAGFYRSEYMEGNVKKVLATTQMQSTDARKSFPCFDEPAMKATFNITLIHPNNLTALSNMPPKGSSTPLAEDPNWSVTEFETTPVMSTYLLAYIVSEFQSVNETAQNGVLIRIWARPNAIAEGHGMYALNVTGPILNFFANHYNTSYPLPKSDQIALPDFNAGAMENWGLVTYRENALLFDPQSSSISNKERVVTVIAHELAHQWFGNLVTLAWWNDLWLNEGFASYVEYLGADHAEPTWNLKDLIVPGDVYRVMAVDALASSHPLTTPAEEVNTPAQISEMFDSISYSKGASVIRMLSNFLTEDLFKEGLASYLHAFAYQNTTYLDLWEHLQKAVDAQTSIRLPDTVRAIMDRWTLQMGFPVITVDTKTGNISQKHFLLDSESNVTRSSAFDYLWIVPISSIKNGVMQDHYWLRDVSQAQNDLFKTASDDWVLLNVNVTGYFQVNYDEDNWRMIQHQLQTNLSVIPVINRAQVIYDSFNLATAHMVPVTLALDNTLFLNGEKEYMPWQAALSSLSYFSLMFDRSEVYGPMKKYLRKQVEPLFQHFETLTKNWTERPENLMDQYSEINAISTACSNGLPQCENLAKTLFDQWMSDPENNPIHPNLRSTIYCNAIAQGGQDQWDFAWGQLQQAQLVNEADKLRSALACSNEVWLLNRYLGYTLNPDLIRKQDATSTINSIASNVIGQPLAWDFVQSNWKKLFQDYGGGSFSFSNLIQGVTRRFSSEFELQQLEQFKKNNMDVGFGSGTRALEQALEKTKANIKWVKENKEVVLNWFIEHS
Outline: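 Porcine kidney microsomal aminopeptidase in 50 mM PBS, pH 7.2. Compounds at various concentrations preincubated with enzyme 5 min at 37 °C, then L-leu-p-nitroanilide added and incubated 30 min at 37 °C. IC50 from triplicate experiments, mean ± SD.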

Aminopeptidase N [3] = target: Aminopeptidase N (Homo sapiens, UniProt P15144); experiment: Inhibition of aminopeptidase N in human ES2 cells using L-leu-p-nitroanilide as substrate incubated for 5 mins prior to substrate addition measured after 30 mins by spectrophotometric analysis; type: cell-based
Outline: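 Whole ES-2 cell suspension in PBS (1 × 10^5 cells/well) used as enzyme source. Compounds at various concentrations preincubated 5 min at 37 °C, then L-leu-p-nitroanilide added and incubated 30 min at 37 °C. IC50 from triplicate experiments, mean ± SD.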

U-937 = experiment: Antiproliferative activity against human U937 cells after 48 hrs by MTT assay; type: functional, cell-based; conditions: U-937, 48 h
Outline: (§1)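 Cells grown in RPMI1640 with FBS at 37 °C, 5% CO2; seeded 5000/well, 4 h before adding inhibitor at varied concentrations. After 48 h, 1% MTT added for 4 h, formazan dissolved in DMSO (15 min mixing), OD read at 570 nm. IC50 from three independent experiments, mean values.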

[4] = Antiproliferative activity against human ES2 cells after 48 hrs by MTT assay; type: functional, cell-based; conditions: ES-2, 48 h; outline: as §1

Sequence of Aminopeptidase N (Homo sapiens, UniProt P15144) (P15144 whole entry): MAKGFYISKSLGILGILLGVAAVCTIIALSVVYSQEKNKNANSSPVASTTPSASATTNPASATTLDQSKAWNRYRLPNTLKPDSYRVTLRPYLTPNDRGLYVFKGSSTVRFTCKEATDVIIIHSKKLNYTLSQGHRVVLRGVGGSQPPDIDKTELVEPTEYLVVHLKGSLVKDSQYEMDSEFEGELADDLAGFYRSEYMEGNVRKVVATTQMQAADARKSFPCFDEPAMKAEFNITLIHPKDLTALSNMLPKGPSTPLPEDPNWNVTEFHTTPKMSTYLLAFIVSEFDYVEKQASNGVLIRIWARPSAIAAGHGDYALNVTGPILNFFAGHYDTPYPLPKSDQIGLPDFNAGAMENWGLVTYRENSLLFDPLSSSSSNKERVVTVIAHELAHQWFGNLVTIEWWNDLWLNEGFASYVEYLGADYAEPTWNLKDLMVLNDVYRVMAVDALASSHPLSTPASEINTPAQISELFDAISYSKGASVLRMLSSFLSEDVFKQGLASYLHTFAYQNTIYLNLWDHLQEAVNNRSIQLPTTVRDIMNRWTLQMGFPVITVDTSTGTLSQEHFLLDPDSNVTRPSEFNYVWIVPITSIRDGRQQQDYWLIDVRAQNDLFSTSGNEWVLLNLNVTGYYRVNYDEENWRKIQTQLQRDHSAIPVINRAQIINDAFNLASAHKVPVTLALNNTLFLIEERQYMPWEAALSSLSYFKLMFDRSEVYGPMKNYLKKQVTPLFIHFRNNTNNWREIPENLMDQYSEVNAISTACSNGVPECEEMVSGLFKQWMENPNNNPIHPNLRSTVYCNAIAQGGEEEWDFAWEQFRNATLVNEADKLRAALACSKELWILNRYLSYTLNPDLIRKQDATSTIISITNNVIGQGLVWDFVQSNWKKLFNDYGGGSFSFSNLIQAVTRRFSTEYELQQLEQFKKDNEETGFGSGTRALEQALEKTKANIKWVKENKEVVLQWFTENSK

Row | IC50 [1] [µM] | IC50 (Aminopeptidase N [2]) [µM] | IC50 (Aminopeptidase N [3]) [µM] | IC50 (U-937) [µM] | Compound | IC50 [4] [µM]
1 | > 100 | 1.9 |  |  | CC(C)C[C@H](NC(=O)Nc1cccc(F)c1)C(=O)NO | 
2 | > 100 | 1.66 |  |  | CC(C)C[C@H](NC(=O)Nc1cccc(Cl)c1)C(=O)NO | 
3 | > 100 | 0.58 |  |  | CC(C)C[C@H](NC(=O)Nc1cccc(Br)c1)C(=O)NO | 
4 | > 100 | 0.24 |  |  | Cc1cccc(NC(=O)N[C@@H](CC(C)C)C(=O)NO)c1 | 
5 | > 100 | 1.36 |  |  | COc1cccc(NC(=O)N[C@@H](CC(C)C)C(=O)NO)c1 | 
6 | > 100 | 1.97 |  |  | CC(C)C[C@H](NC(=O)Nc1cccc(C(F)(F)F)c1)C(=O)NO | 
7 | > 100 | 1.7 |  |  | CC(C)C[C@H](NC(=O)Nc1cccc(O)c1)C(=O)NO | 

Further lines, the molecule ahead of its results:

Row | Compound | IC50 [1] [µM] | IC50 (Aminopeptidase N [2]) [µM] | IC50 (Aminopeptidase N [3]) [µM] | IC50 (U-937) [µM] | IC50 [4] [µM]
8 | CC(C)C[C@H](NC(=O)Nc1ccccc1)C(=O)NO | > 100 | 1.15 |  |  | 
9 | CC(C)C[C@H](NC(=O)NCc1ccccc1F)C(=O)NO | > 100 | 1.38 |  |  | 
10 | CC(C)C[C@H](NC(=O)NCc1ccccc1Cl)C(=O)NO | > 100 | 0.22 | 0.65 |  | 
11 | CC(C)C[C@H](NC(=O)NCc1ccccc1Br)C(=O)NO | > 100 | 0.13 | 0.73 |  | 
12 | Cc1ccccc1CNC(=O)N[C@@H](CC(C)C)C(=O)NO | > 100 | 0.9 |  |  | 
13 | CC(C)C[C@H](NC(=O)NCc1cccc(Cl)c1)C(=O)NO | > 100 | 0.35 |  |  | 
14 | Cc1cccc(CNC(=O)N[C@@H](CC(C)C)C(=O)NO)c1 | > 100 | 0.44 |  |  | 
15 | CC(C)C[C@H](NC(=O)Nc1ccccc1F)C(=O)NO | > 100 | 0.52 |  |  | 
16 | CC(C)C[C@H](NC(=O)Nc1ccccc1Cl)C(=O)NO | > 100 | 0.093 | 1.31 | > 1000 | 615
17 | CC(C)C[C@H](NC(=O)Nc1ccccc1Br)C(=O)NO | > 100 | 0.06 | 0.53 | > 1000 | 405
18 | Cc1ccccc1NC(=O)N[C@@H](CC(C)C)C(=O)NO | > 100 | 0.18 | 0.61 |  | 
19 | COc1ccccc1NC(=O)N[C@@H](CC(C)C)C(=O)NO | > 100 | 0.13 | 0.7 | > 1000 | 480
20 | CC(C)C[C@H](NC(=O)Nc1ccccc1C(F)(F)F)C(=O)NO | > 100 | 0.79 |  |  | 
21 | CC(C)C[C@H](NC(=O)Nc1ccccc1O)C(=O)NO | > 100 | 11.9 |  |  | 
22 | CC(C)C[C@H](NC(=O)[C@@H](O)[C@H](N)Cc1ccccc1)C(=O)O [UBENIMEX] | > 100 |  |  | > 1000 | 620

— ChEMBL document CHEMBL2331374, “Novel leucine ureido derivatives as inhibitors of aminopeptidase N (APN)” (Bioorg Med Chem, 2013)
